Consider 33 molecules from ChEMBL document CHEMBL1147759, “Substituted indanylacetic acids as PPAR-alpha-gamma activators” (Bioorg Med Chem Lett, 2006).

In data set [1] the target is T1, Peroxisome proliferator-activated receptor alpha (Homo sapiens, UniProt Q07869).
T1 sequence (Q07869 whole entry): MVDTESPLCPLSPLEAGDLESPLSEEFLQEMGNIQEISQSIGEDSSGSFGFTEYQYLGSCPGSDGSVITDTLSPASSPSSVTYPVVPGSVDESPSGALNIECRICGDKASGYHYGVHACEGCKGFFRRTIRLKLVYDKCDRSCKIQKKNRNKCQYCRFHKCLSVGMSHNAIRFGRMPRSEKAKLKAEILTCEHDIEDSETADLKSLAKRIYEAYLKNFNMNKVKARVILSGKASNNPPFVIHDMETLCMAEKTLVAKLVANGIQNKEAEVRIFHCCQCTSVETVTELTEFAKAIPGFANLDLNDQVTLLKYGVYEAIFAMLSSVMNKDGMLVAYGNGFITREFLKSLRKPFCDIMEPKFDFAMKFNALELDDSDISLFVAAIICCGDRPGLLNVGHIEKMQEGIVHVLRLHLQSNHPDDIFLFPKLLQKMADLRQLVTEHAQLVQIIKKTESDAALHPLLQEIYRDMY
As to the kind of experiment: Activity against PPAR alpha in human by FRET assay. The essentials:
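Human PPAR-α ligand-binding domain (GST-tagged), incubated with compound, europium-labelled anti-GST antibody, biotinylated CREB-binding protein co-activator and streptavidin-APC. Time-resolved FRET read with excitation at 340 nm and emission at 615 and 640 nm. EC50 taken as the mean of at least three experiments.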

For data set [2], the target named is T2, Peroxisome proliferator-activated receptor gamma (Homo sapiens, UniProt P37231).
T2 sequence (P37231 whole entry): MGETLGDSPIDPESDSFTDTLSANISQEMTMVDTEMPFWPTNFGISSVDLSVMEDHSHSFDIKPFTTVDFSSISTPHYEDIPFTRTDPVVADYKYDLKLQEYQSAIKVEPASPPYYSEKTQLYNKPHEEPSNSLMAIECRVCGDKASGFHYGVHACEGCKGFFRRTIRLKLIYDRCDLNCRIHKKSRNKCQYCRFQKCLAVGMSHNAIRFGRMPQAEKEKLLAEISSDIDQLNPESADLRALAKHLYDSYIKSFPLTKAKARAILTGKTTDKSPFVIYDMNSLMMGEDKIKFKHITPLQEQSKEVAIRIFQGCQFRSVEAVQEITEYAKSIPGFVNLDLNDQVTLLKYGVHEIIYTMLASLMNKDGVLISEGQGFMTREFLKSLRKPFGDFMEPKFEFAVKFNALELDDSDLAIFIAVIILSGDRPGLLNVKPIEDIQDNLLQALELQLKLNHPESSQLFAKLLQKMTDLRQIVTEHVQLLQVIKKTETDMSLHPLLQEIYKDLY
As to the kind of experiment: Activity against PPAR gamma in human by FRET assay.

The subject of data set [3] is Mus musculus. As to the kind of experiment: Increase in serum HDL in male hApoA1 mice administered at 10 mg/kg, po. It is filed as functional. The procedure, abridged: (§1)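 Male hApoA1 transgenic mice, n = 16 per group, had ad lib water and chow. They were dosed by oral gavage once daily for eight days in 0.5% methylcellulose vehicle, with vehicle controls. Serum lipid changes are compared with vehicle.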

Data set [4] is described as follows: AUC in male db/db mice administered at 3 mg/kg, po. It is filed as ADME, organism-based. Details: dose 3 mg/kg, route oral. To be noted: mouse, plasma.
Data set [5] in a line: Cmax in male hApoA1 transgenic mice administered at 3 mg/kg, po. The format is ADME, organism-based. Details: dose 3 mg/kg, route oral. The settings on record: mouse, in vivo.
The subject of data set [6] is Mus musculus. Nature of the data set: Decrease in serum triglyceride level in male hApoA1 mice administered at 10 mg/kg. Details: scale not given: the % may be the effect or the level left. The format is functional. The procedure, abridged:
as §1

For data set [7], the system named is Mus musculus. As to the kind of experiment: Increase in serum HDL in male hApoA1 mice administered at 30 mg/kg, po. The format is functional. The essentials:
as §1

The subject of data set [8] is Mus musculus. As to the kind of experiment: Decrease in blood glucose level in male db/db mice administered at 10 mg/kg, po. The format is functional. On the set-up: scale not given: the % may be the effect or the level left. The essentials: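 Given by oral gavage once daily for 14 days in 0.5% methylcellulose vehicle, with vehicle-dosed controls. After the last dose the mice were euthanized and blood was collected for glucose measurement. The decrease is expressed relative to vehicle.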

The subject of data set [9] is Mus musculus. As to the kind of experiment: Decrease in serum triglyceride level in male hApoA1 mice administered at 30 mg/kg. On the set-up: scale not given: the % may be the effect or the level left. The format is functional. The procedure, abridged:
as §1

Data set [10] in a line: AUC in male hApoA1 transgenic mice administered at 3 mg/kg, po. The format is ADME, organism-based. Details: dose 3 mg/kg, route oral. The settings on record: mouse, plasma.
The nature of data set [11]: Cmax in male db/db mice administered at 3 mg/kg, po. On the set-up: dose 3 mg/kg, route oral. It is filed as ADME, organism-based. The settings on record: mouse, in vivo.

As a reminder, the EC50 is the concentration needed to bring the measured effect to its halfway point. As for `CCC(C(=O)O)C1CCc2cc(OCCc3noc(-c4ccccc4)n3)ccc21` (stereo not given), the EC50 in data set [1] was 1.04 µM; in data set [2] it was greater than 10 µM.

For the molecule `CCC(C(=O)O)C1CCc2cc(OCCc3nc(-c4ccccc4)oc3C)ccc21` (stereo not given), the EC50 was 0.141 µM in [1] and 0.042 µM in data set [2].

For the molecule `CCC(C(=O)O)C1CCc2cc(OCCc3nc(COc4ccc(Cl)cc4)oc3C)ccc21` (stereo not given), the EC50 in data set [1] turned out to be 0.053 µM; in data set [2] it was 0.104 µM.

With `CCC(C(=O)O)C1CCc2cc(OCCc3nc(-c4ccc(Cl)c(Cl)c4)oc3C)ccc21` (stereo in doubt; 66), the EC50 in data set [1] turned out to be 0.091 µM; in [2], 0.094 µM.

Take `CCC(C(=O)O)C1CCc2cc(OCCc3nc(-c4ccc(C(C)(C)C)cc4)oc3C)ccc21` (stereo not given): the EC50 in data set [1] is 0.24 µM; in data set [2] it was 0.019 µM.

Regarding `CCC(C(=O)O)C1CCc2cc(OCCc3nc(-c4cc(C)on4)oc3C)ccc21` (stereo not given), the concentration giving a half-maximal response (EC50) was found to be 0.827 µM in data set [1] and 0.762 µM in [2].

Turning to `CCC(C(=O)O)C1CCc2cc(OCc3cc(-c4ccccc4)on3)ccc21` (stereo not given), the EC50 in data set [1] is 0.67 µM; in data set [2], greater than 10 µM.

Regarding `CCCCc1ccc(-c2nc(CCOc3ccc4c(c3)CCC4C(CC)C(=O)O)c(C)o2)cc1` (stereo not given), the EC50 in [1] came to 0.082 µM; in data set [2] it was 0.016 µM.

For `CCC(C(=O)O)C1CCc2cc(OCCc3nc(-c4ccccc4)oc3C)c(Cl)cc21` (stereo not given), the 50% effective concentration (EC50) is 0.127 µM in [1] and 0.294 µM in [2].

For the molecule `CCC(C(=O)O)C1CCc2cc(OCCc3coc(-c4ccccc4)n3)ccc21` (stereo not given), the 50% effective concentration (EC50) was determined as 0.383 µM in [1] and 0.306 µM in data set [2].

`CCC(C(=O)O)C1CCc2cc(OCCc3nc(-c4ccc(C(F)(F)F)cc4)oc3C)ccc21` (stereo not given): the EC50 in data set [1] came to 0.058 µM; in data set [2], 0.205 µM.

As for `CCC(C(=O)O)C1CCc2cc(OCCCc3nc(-c4ccccc4)oc3C(F)(F)F)ccc21` (stereo not given), the values for the EC50 in data set [1] and in [2] were 0.232 µM and greater than 10 µM, respectively.

Turning to `CCC(C(=O)O)C1CCc2cc(OCCc3nc(-c4cc5ccccc5s4)oc3C)ccc21` (stereo not given), the figures for the EC50 in data set [1] and in data set [2] were 0.287 µM and 0.037 µM, respectively.

`CCC(C(=O)O)C1CCc2cc(OCCc3nc(-c4ccccc4)oc3C(C)C)ccc21` (stereo not given): the EC50 is greater than 10 µM in [1] and 0.347 µM in data set [2].

For the molecule `COC(C(=O)O)C1CCc2cc(OCCc3nc(-c4ccccc4)oc3C)ccc21` (stereo not given), the values for the EC50 in data set [1] and in [2] were 0.67 µM and 0.045 µM, respectively.

In the case of `CCC(C(=O)O)C1CCc2cc(OCCc3nc(-c4ccco4)oc3C)ccc21` (stereo not given), the EC50 turned out to be 0.745 µM in [1] and 0.396 µM in [2].

Take `Cc1oc(-c2ccccc2)nc1CCOc1ccc2c(c1)CCC2C(C(=O)O)c1ccccc1` (stereo not given): the EC50 in data set [1] worked out at 7.26 µM; in data set [2] it was 9.56 µM.

Consider `CCC(C(=O)O)C1CCc2cc(OCCc3nc(Cc4ccc(F)cc4)oc3C)ccc21` (stereo not given), for which the EC50 came out at 0.204 µM in [1] and 0.523 µM in [2].

Take `CC[C@@H](C(=O)O)[C@@H]1CCc2cc(OCCc3nc(-c4ccc(C)cc4)oc3C)ccc21`: the results for the EC50 in [1] and in [2] were 1.52 µM and greater than 10 µM, respectively.

On to `CCC(C(=O)O)C1CCc2cc(OCCc3nc(-c4ccc(Cl)cc4Cl)oc3C)ccc21` (stereo not given), for which the EC50 was found to be 5.48 µM in data set [1] and 0.738 µM in data set [2].

Take `CCC(C(=O)O)C1CCc2cc(OCCc3nc(-c4ccccc4F)oc3C)ccc21` (stereo not given): the values for the concentration for a half-maximal effect (EC50) in [1] and in data set [2] were 0.559 µM and 0.049 µM, respectively.

For `CCC(C(=O)O)C1CCc2cc(OCCc3nc(-c4ccc5ccccc5c4)oc3C)ccc21` (stereo not given), the EC50 in data set [1] is 0.104 µM; in data set [2] it was 0.016 µM.

As for `CC[C@H](C(=O)O)[C@@H]1CCc2cc(OCCc3nc(-c4ccc(F)cc4)oc3C)ccc21`, the EC50 in data set [1] came out at 0.094 µM; in data set [2], 0.046 µM.

What is called AUC is the area under the concentration-time curve, a measure of exposure. A word on the Cmax: it is the highest concentration seen after dosing. For the molecule `CC[C@H](C(=O)O)[C@@H]1CCc2cc(OCCc3nc(-c4ccc(C)cc4)oc3C)ccc21`, the Activity in the data set with Mus musculus [3] is given as 15%; in the data set on Mus musculus [6] it was 45%; in the data set on Mus musculus [7], 30%; in the data set with Mus musculus [8], 45%; with Mus musculus [9], 60%. Besides, the AUC in data set [4] turned out to be 11600 ng·h/mL; in [10] it was 8060 ng·h/mL. For the same molecule, the Cmax in data set [5] came to 2550 ng/mL; in [11] it was 2980 ng/mL. Also, the EC50 worked out at 0.078 µM in data set [1] and 0.03 µM in data set [2].

In the case of `CCOC(C(=O)O)C1CCc2cc(OCCc3nc(-c4ccccc4)oc3C)ccc21` (stereo not given), the EC50 in data set [1] amounted to 0.5 µM; in [2], 0.012 µM.

As to `CCCC(C(=O)O)C1CCc2cc(OCCc3nc(-c4ccccc4)oc3C)ccc21` (stereo not given), the EC50 in data set [1] stood at 3.89 µM; in data set [2], 0.052 µM.

`CC[C@@H](C(=O)O)[C@H]1CCc2cc(OCCc3nc(-c4ccc(C)cc4)oc3C)ccc21`: the EC50 in data set [1] and in data set [2] was greater than 10 µM throughout.

As for `CCC(C(=O)O)C1CCc2cc(OCCc3nc(-c4cccc(F)c4)oc3C)ccc21` (stereo not given), the EC50 in data set [1] was 0.336 µM; in [2] it was 0.061 µM.

For `CCC(C(=O)O)C1CCc2cc(OCCc3nc(COc4ccccc4)oc3C)ccc21` (stereo not given), the EC50 stood at 0.061 µM in data set [1] and 0.045 µM in data set [2].

For `CC[C@@H](C(=O)O)[C@H]1CCc2cc(OCCc3nc(-c4ccccc4)oc3C)ccc21`, the 50% effective concentration (EC50) in data set [1] was greater than 10 µM; in data set [2], 0.605 µM.

Consider `CCc1oc(-c2ccccc2)nc1CCOc1ccc2c(c1)CCC2C(CC)C(=O)O` (stereo not given), for which the results for the EC50 in data set [1] and in [2] were 0.354 µM and 0.046 µM, respectively.

Turning to `CCC(C(=O)O)C1CCc2cc(OCCc3nc(-c4ccccc4)oc3C)c(-c3ccc(Cl)cc3)cc21` (stereo not given), the EC50 in data set [1] is 0.045 µM; in data set [2], 0.168 µM.

For `CCC(C(=O)O)C1CCc2cc(OCCn3nc(-c4ccccc4)c4ccccc4c3=O)ccc21` (stereo not given), the EC50 in [1] and in data set [2] was greater than 10 µM throughout.
